Two compounds from ChEMBL document CHEMBL4425094, “Novel Benzo[a]quinolizidine Analogs Induce Cancer Cell Death through Paraptosis and Apoptosis” (J Med Chem, 2016) can be followed below.

Molecules are shown by their SMILES. Active and inactive are the calls of the source. The calls are words filed in the database; no cut-off is given here.

Data set [1] has as its system PC-3. Put plainly: Induction of autophagy in human PC3 cells transfected with mRFP-GFP-LC3 assessed as LC3 granulation of LC3 at 0.5 uM after 8 hrs by fluorescence microscopic analysis. In kind it is functional, cell-based. The method, boiled down: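 PC3 cells transfected with an mRFP-GFP-LC3 reporter plasmid, then treated 8 h with 1 μM test agent or 0.5 μM rapamycin (autophagy inducer). Imaged by confocal fluorescence microscopy: yellow puncta (overlapping red/green) scored as autophagosomes, red-only puncta as autolysosomes, since GFP is quenched in acidic lysosomes.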

In data set [2] the test system is MCF7. Put plainly: Cytotoxicity against human MCF7 cells assessed as cell growth inhibition after 24 hrs by MTT assay. In kind it is functional, cell-based. The note with it: MCF7, 24 h. The method, boiled down:
(§1)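 Cells seeded 24 h in RPMI 1640 + 10% FBS. RWPE-1 was kept in K-SFM with bovine pituitary extract and EGF. Cells then exposed to compounds for 24 h at 37 °C, 5% CO2, with DMSO vehicle and docetaxel as positive control. MTT added for 4 h, absorbance read at 570 nm. Triplicate runs, IC50 reported as mean of three experiments.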
(In general: Formazan colour is commonly taken as a measure of viable cells.)

The test system of data set [3] is PC-3. The data set can be described thus: Induction of morphological changes in human PC3 cells assessed as formation of massive cytoplasmic vacuoles at 1 uM after 12 hrs by confocal microscopic analysis. In kind it is functional, cell-based.
Data set [4] deals with PC-3M. The data set can be described thus: Antitumor activity against human PC3M-lluc-C6 cells xenografted in athymic Balb/c mouse assessed as decrease in tumor burden by measuring photon intensity at 15 mg/kg, ip measured on day 18 by bioluminescence method (reference value: 2.332 x 10^10 photons/s/cm2). In kind it is functional. (Xenograft models place foreign cells or tissue in a host animal.)

The subject of data set [5] is MDA-MB-231. Put plainly: Cytotoxicity against human MDA-MB-231 cells assessed as cell growth inhibition after 24 hrs by MTT assay. In kind it is functional, cell-based. Particulars: MDA-MB-231, 24 h. Put shortly: as §1
A short description of data set [6]: Toxicity in athymic Balb/c mouse assessed as body weight loss at 15 mg/kg, ip administered every 2 days for 18 days. The data set is classed as organism-based. The note with it: in vivo. Put shortly: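 Male athymic BALB/c-nu mice bearing subcutaneous PC3M-luc-C6 xenografts, n = 5 per group. Dosing was 15 mg/kg i.p. every 2 days for 18 days versus placebo and docetaxel 15 mg/kg groups. Body weight was recorded over the treatment period.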

For data set [7], the system named is PC-3M. The data set can be described thus: Antitumor activity against human PC3M-lluc-C6 cells xenografted in athymic Balb/c mouse assessed as decrease in tumor burden by measuring photon intensity at 15 mg/kg, ip measured on day 9 by bioluminescence method (reference value: 6.501 x 10^9 photons/s/cm2). In kind it is functional.
In data set [8] the test system is PC-3M. Put plainly: Antitumor activity against human PC3M-lluc-C6 cells xenografted in athymic Balb/c mouse assessed as tumor growth inhibition at 15 mg/kg, ip administered every 2 days measured on day 18. In kind it is functional. Particulars: read-out: TGI.
The test system of data set [9] is HeLa. The data set can be described thus: Cytotoxicity against human HeLa cells assessed as cell growth inhibition after 24 hrs by MTT assay. In kind it is functional, cell-based. The method, boiled down: as §1
Data set [10] concerns PC-3. The data set can be described thus: Cytotoxicity against human PC3 cells assessed as cell growth inhibition after 24 hrs by MTT assay. The data set is classed as functional, cell-based. The note with it: PC-3, 24 h. Put shortly:
as §1

Data set [11] relates to DU-145. Put plainly: Cytotoxicity against human DU145 cells assessed as cell growth inhibition after 24 hrs by MTT assay. The data set is classed as functional, cell-based. Particulars: DU-145, 24 h. The method, boiled down: as §1
Data set [12] relates to K562. The data set can be described thus: Cytotoxicity against human K562 cells assessed as cell growth inhibition after 24 hrs by MTT assay. In kind it is functional, cell-based. Particulars: K562, 24 h. The method, boiled down: as §1
Data set [13] deals with RWPE-1. Put plainly: Cytotoxicity against human RWPE1 cells assessed as cell growth inhibition after 24 hrs by MTT assay. The data set is classed as cell-based. Particulars: RWPE-1, 24 h. The method, boiled down:
as §1

For orientation: IC50 means the midpoint of a concentration-inhibition curve.

For `CO[C@H]1C[C@@H]2CC[C@@H](C)[C@@](O)(O2)C(=O)C(=O)N2CCCC[C@H]2C(=O)O[C@H]([C@H](C)C[C@@H]2CC[C@@H](O)[C@H](OC)C2)CC(=O)[C@H](C)/C=C(\C)[C@@H](O)[C@@H](OC)C(=O)[C@H](C)C[C@H](C)/C=C/C=C/C=C/1C`, the result in data set [1] was Active.

In the case of `CC(=O)O[C@@]12CO[C@@H]1C[C@H](O)[C@@]1(C)C(=O)[C@H](O)C3=C(C)[C@@H](OC(=O)[C@H](O)[C@@H](NC(=O)OC(C)(C)C)c4ccccc4)C[C@@](O)([C@@H](OC(=O)c4ccccc4)[C@H]21)C3(C)C` [DOCETAXEL ANHYDROUS], the IC50 in data set [2] stood at 22 nM; in data set [5], 32 nM; in data set [9], 61 nM; in data set [10], 13 nM; in data set [11], 26 nM; in data set [12] it was 39 nM. Further, the 50% inhibitory concentration (IC50) in data set [13] was 1730 nM. Also, the outcome in data set [3] was inactive. The Activity in data set [4] was 1.92 ×10⁹ /s/cm2; in data set [6], 13.3 g; in data set [7], 3.513 ×10⁹ /s/cm2. In addition, in [8], the inhibition in vivo at 15 mg/kg was found to be 92%.
